By IC50 is commonly meant the concentration needed to halve the response being measured. In general, inhibition refers to the change of the read-out against control, counted positive when it falls. A word on the Ki: it is the equilibrium dissociation constant of an inhibitor or competing ligand from its target.

Structures are written as SMILES. The source made the active and inactive calls. The rule behind the calls is not given here.

Eleven compounds from ChEMBL document CHEMBL4411310, “Identification of a novel DGKα inhibitor for XLP-1 therapy by virtual screening” (Eur J Med Chem, 2019) can be followed below.

System in the first series: not listed separately
The series is described as follows: Solubility of the compound in DMSO.
Details: not given
The class given is physicochemical.
On to `Cc1nc2n(c(=O)c1CCN1CCC(c3noc4cc(F)ccc34)CC1)CCCC2` [RISPERIDONE], for which the solubility result was “Insoluble”.
Same read-out and setting: for `O=C(CN1CCC(n2nnc3ccccc32)CC1)N(C1CCCCC1)C1CCCCC1` the value was “Insoluble”.

The target of a further series is T1, Diacylglycerol kinase alpha (Homo sapiens, UniProt P23743). The series is described as follows: Inhibition of OST-tagged DGKalpha (unknown origin) expressed in MDCK cell homogenates assessed as residual activity at 100 uM using DAG as substrate measured after 5 mins in presence of [gamma-32P]ATP by TLC analysis relative to control.
T1 sequence (P23743 whole entry): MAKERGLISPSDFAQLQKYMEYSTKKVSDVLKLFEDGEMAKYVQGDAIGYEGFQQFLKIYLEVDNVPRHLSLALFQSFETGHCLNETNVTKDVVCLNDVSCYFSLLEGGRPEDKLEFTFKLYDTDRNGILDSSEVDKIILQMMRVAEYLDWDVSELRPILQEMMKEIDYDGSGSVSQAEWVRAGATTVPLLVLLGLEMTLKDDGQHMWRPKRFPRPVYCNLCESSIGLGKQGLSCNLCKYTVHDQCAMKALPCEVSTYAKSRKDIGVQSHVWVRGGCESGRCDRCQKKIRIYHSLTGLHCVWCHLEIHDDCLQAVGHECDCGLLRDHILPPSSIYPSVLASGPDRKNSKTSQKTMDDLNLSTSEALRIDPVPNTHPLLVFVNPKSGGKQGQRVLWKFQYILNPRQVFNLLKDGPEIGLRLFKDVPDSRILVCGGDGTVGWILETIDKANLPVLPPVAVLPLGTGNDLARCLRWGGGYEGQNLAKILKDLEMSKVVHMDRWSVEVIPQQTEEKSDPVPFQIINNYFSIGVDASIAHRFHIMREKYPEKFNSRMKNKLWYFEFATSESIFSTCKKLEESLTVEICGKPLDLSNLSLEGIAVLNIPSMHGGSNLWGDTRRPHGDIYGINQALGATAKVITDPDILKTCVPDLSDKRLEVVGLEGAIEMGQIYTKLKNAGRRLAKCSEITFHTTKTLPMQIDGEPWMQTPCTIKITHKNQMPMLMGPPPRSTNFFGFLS
Details: not given
It counts as cell-free.
`COc1ccccc1CCN1CCC(CN(C)C(=O)C2=CCCCC2)CC1`: the Activity was found to be 57%.
As to `O=C1C(=O)N(C2CCCC2)C(=O)N1CN1CCC(Cc2ccccc2)CC1`, the Activity came out at 50%.
Regarding `Cc1nc2sccn2c(=O)c1CCN1CCC(=C(c2ccc(F)cc2)c2ccc(F)cc2)CC1` [RITANSERIN], the Activity was found to be 17%.
Consider `O=c1c2ccccc2[nH]c(=S)n1CCN1CCN(Cc2ccccc2)CC1`, for which the Activity is 49%.
Regarding `COc1ccccc1OCCCN1CCN(C(=O)c2ccc(=O)[nH]n2)CC1`, the Activity worked out at 67%.
As for `O=c1c2ccccc2[nH]c(=S)n1CCN1CCC(=C(c2ccc(F)cc2)c2ccc(F)cc2)CC1` [DIACYLGLYCEROL KINASE INHIBITOR II], the Activity is 28%.
Consider `Cc1ccc2c(C(=O)CN3CCN(C(=O)c4ccco4)CC3)c(C)[nH]c2c1`, for which the Activity is 4%.
On the same count and under the same terms, for `O=C(NCC(=O)N1CCN(C(c2ccccc2)c2ccccc2)CC1)c1ccco1` the value was 68%.
Same read-out and setting: under `O=c1c2ccccc2[nH]c(=S)n1CCCN1CCN(c2cccc(Cl)c2)CC1` stands 39%.

The next series concerns the target T1, Diacylglycerol kinase alpha. The series is described as follows: Inhibition of OST-tagged DGKalpha (unknown origin) expressed in MDCK cell homogenates using DAG as substrate measured after 5 mins in presence of [gamma-32P]ATP by TLC analysis. It counts as cell-free.
Details: not given
A digest of the protocol: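 Doxycycline-induced (1 μg/ml, 2 days) MDCK cells expressing OST-DGKα, homogenized in Hepes pH 8 buffer with EDTA, EGTA, vanadate and protease inhibitors. Initial velocity measured 5 min at 27 °C with saturating 1,2-dioleoyl-sn-glycerol and γ32P-ATP plus 25 μM unlabelled ATP and MgCl2. Stopped with HCl, lipids extracted, separated by TLC, radioactive phosphatidic acid quantified by imager. IC50 from 0.1–100 μM, ≥3 experiments, normalized fit.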
For the compound `Cc1nc2sccn2c(=O)c1CCN1CCC(=C(c2ccc(F)cc2)c2ccc(F)cc2)CC1` [RITANSERIN], the IC50 was found to be 16.7 µM.
Same read-out and setting: for `O=c1c2ccccc2[nH]c(=S)n1CCN1CCC(=C(c2ccc(F)cc2)c2ccc(F)cc2)CC1` [DIACYLGLYCEROL KINASE INHIBITOR II] the value was 10.6 µM.
Still for that read-out and setting: for `Cc1ccc2c(C(=O)CN3CCN(C(=O)c4ccco4)CC3)c(C)[nH]c2c1` the value was 4.28 to 4.3 µM.

Another series deals with Diacylglycerol kinase zeta (Homo sapiens) (UniProt Q13574). The series is described as follows: Inhibition of DGKzeta (unknown origin) expressed in human 293T cells at 100 uM using DAG as substrate measured after 5 mins in presence of [gamma-32P]ATP by TLC analysis.
Chain of Diacylglycerol kinase zeta (Homo sapiens) (Q13574 whole entry): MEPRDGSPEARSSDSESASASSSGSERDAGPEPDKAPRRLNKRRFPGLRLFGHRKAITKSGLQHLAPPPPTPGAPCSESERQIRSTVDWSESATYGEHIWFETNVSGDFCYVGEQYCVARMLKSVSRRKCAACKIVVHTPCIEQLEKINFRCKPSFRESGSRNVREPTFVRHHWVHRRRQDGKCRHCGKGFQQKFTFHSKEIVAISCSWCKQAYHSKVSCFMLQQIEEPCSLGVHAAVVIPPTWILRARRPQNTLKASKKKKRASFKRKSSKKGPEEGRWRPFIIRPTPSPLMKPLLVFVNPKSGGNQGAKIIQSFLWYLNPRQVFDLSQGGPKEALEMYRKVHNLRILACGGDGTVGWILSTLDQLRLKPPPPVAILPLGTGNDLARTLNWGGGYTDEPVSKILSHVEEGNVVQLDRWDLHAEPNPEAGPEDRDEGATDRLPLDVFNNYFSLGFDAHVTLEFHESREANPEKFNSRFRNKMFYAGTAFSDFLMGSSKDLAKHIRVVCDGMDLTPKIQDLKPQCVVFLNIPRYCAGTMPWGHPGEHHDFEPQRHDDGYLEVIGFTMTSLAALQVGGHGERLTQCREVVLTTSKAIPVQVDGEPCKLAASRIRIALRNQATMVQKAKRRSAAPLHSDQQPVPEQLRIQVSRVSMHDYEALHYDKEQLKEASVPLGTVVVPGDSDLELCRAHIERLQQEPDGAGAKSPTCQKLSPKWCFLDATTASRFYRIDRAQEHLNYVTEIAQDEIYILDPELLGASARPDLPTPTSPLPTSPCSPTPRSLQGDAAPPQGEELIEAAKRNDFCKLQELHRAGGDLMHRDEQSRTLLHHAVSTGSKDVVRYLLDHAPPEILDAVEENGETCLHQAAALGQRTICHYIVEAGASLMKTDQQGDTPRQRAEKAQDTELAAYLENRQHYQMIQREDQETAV
Details: not given
A digest of the protocol: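 293T cells transiently transfected with the DGKζ plasmid or empty vector; homogenates collected 48 h later. Compound at 100 μM. Reaction run 5 min at 27 °C with saturating 1,2-dioleoyl-sn-glycerol, γ32P-ATP plus 25 μM unlabelled ATP, and MgCl2, at pH 8. Stopped with HCl, lipids extracted and separated by TLC, read by phosphorimaging. At least three experiments in triplicate.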
As for `O=c1c2ccccc2[nH]c(=S)n1CCN1CCC(=C(c2ccc(F)cc2)c2ccc(F)cc2)CC1` [DIACYLGLYCEROL KINASE INHIBITOR II], the inhibition entry was “inactive”.
On the same count and under the same terms, for `Cc1ccc2c(C(=O)CN3CCN(C(=O)c4ccco4)CC3)c(C)[nH]c2c1` the value was “inactive”.

The test system of the next series is Serotonin (5-HT) receptor. The series is described as follows: Antagonist activity at serotonin receptor in human PBMC assessed as inhibition of PMA-stimulated superoxide anion generation at 10 uM preincubated for 1 hr followed by PMA-stimulation and measured after 30 mins by spectrophotometric method. Particulars: 0.5 h.
Turning to `Cc1nc2sccn2c(=O)c1CCN1CCC(=C(c2ccc(F)cc2)c2ccc(F)cc2)CC1` [RITANSERIN], the “inhibition (INH)” value is listed as “Active”.
On the same count and under the same terms, for `Cc1ccc2c(C(=O)CN3CCN(C(=O)c4ccco4)CC3)c(C)[nH]c2c1` the value was “Not Active”.

Another series has as its system Jurkat. The series is described as follows: Cytotoxicity against human Jurkat cells assessed as reduction in cell viability at 1 uM after 24 hrs by trypan blue exclusion assay. It counts as cell-based.
Details: not given
The method, boiled down:
(§1)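 SAP-shRNA or control-shRNA Jurkat cells, 0.5 × 10^5 cells/well in triplicate, in wells left uncoated or precoated for 24 h at 4 °C with anti-CD3 OKT3 (50 μg/ml) or PHA-P (50 μg/ml). Inhibitor at 1 μM or DMSO control for 24 h. Live cells counted by trypan blue exclusion; % cell loss versus untreated controls. At least three experiments.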
As to `Cc1nc2sccn2c(=O)c1CCN1CCC(=C(c2ccc(F)cc2)c2ccc(F)cc2)CC1` [RITANSERIN], the Activity entry was “Non-Toxic”.
With `Cc1ccc2c(C(=O)CN3CCN(C(=O)c4ccco4)CC3)c(C)[nH]c2c1`, the Activity result is on record as “Non-Toxic”.

The target of another series is T1, Diacylglycerol kinase alpha. The series is described as follows: Inhibition of DGKalpha in OKT3-induced human Jurkat cells harboring SAP ShRNA assessed as restoration of restimulation-induced cell death at 1 uM measured after 24 hrs by trypan blue exclusion method. It counts as cell-based.
Details: not given
The method, boiled down: as §1
As for `Cc1nc2sccn2c(=O)c1CCN1CCC(=C(c2ccc(F)cc2)c2ccc(F)cc2)CC1` [RITANSERIN], the inhibition result was “Active”.
On the same count and under the same terms, under `Cc1ccc2c(C(=O)CN3CCN(C(=O)c4ccco4)CC3)c(C)[nH]c2c1` stands “Active”.

For another series the target is unchanged. The series is described as follows: Inhibition of DGKalpha in PHA-induced human Jurkat cells harboring SAP ShRNA assessed as restoration of restimulation-induced cell death at 1 uM measured after 24 hrs by trypan blue exclusion method. It counts as cell-based.
Details: not given
A digest of the protocol:
as §1
Regarding `Cc1nc2sccn2c(=O)c1CCN1CCC(=C(c2ccc(F)cc2)c2ccc(F)cc2)CC1` [RITANSERIN], the inhibition result is “Active”.
On the same count and under the same terms, under `Cc1ccc2c(C(=O)CN3CCN(C(=O)c4ccco4)CC3)c(C)[nH]c2c1` stands “Active”.

The target in another series is T-cell receptor (Homo sapiens) (UniProt P04437+P01848+P04435+P03979). The series is described as follows: Effect on TCR signaling in OKT3-induced human T-cells harboring SiRNA assessed as restoration of restimulation-induced cell death at 1 to 10 uM preincubated for 30 mins followed by OKT3 stimulation and measured 24 hrs post dose by propidium iodide staining based flow cytometry.
Details: not given
The method, boiled down:
(§2)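 PBL from healthy donors, activated with anti-CD3/CD28 and then kept in IL-2. siRNA (SAP or control, 200 pmol) delivered by nucleofection, then 4 days in IL-2. 10^5 cells/well in triplicate; inhibitor (1, 5, 10 μM) added 30 min before OKT3 restimulation (1–500 ng/ml) for 24 h. PI staining, fixed 30 s flow acquisition; % cell loss.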
A general note: A flow cytometer gives signals particle by particle.
On to `Cc1nc2sccn2c(=O)c1CCN1CCC(=C(c2ccc(F)cc2)c2ccc(F)cc2)CC1` [RITANSERIN], for which the result was inactive.
The same measure, in the same setting: under `Cc1ccc2c(C(=O)CN3CCN(C(=O)c4ccco4)CC3)c(C)[nH]c2c1` stands “inactive”.

The subject of a further series is T-cell. The series is described as follows: Cytotoxicity against human T cells assessed as cell death at 1 to 10 uM measured after 24 hrs propidium iodide staining based flow cytometry.
Details: not given
The method, boiled down:
as §2
With `Cc1nc2sccn2c(=O)c1CCN1CCC(=C(c2ccc(F)cc2)c2ccc(F)cc2)CC1` [RITANSERIN], the Activity entry is recorded as “Non-Toxic”.
Still for that read-out and setting: under `Cc1ccc2c(C(=O)CN3CCN(C(=O)c4ccco4)CC3)c(C)[nH]c2c1` stands “Non-Toxic”.

Another series addresses T1, Diacylglycerol kinase alpha. The series is described as follows: Inhibition of DGKalpha in OKT3-induced human T cells harboring SAP SiRNA assessed as restoration of restimulation-induced cell death at 1 to 10 uM preincubated for 30 mins followed by OKT3 stimulation and measured 24 hrs post dose by propidium iodide staining based flow cytometry.
Details: not given
The method, boiled down:
as §2
On to `Cc1nc2sccn2c(=O)c1CCN1CCC(=C(c2ccc(F)cc2)c2ccc(F)cc2)CC1` [RITANSERIN], for which the inhibition entry is “Active”.
Still for that read-out and setting: for `Cc1ccc2c(C(=O)CN3CCN(C(=O)c4ccco4)CC3)c(C)[nH]c2c1` the value was “Active”.

For a further series the target is unchanged. The series is described as follows: Inhibition of DGKalpha in OKT3-induced human T cells harboring SAP siRNA assessed as restoration of TCR-induced NR4A1 upregulation at 10 uM after 4 hrs by RT-PCR analysis.
Details: not given
The class given is cell-based. The method, boiled down:
(§3)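 Activated PBL transfected with SAP or control siRNA, 4 days in culture. Restimulated with OKT3 (10 μg/ml), with or without inhibitor at 10 μM. After 4 h, NR4A1 and NR4A3 measured by TaqMan qPCR normalised to GUSB. At least four independent experiments.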
With `Cc1nc2sccn2c(=O)c1CCN1CCC(=C(c2ccc(F)cc2)c2ccc(F)cc2)CC1` [RITANSERIN], the inhibition entry was “Active”.
As to `Cc1ccc2c(C(=O)CN3CCN(C(=O)c4ccco4)CC3)c(C)[nH]c2c1`, the inhibition entry is “Active”.

The next series shares this target. The series is described as follows: Inhibition of DGKalpha in OKT3-induced human T cells harboring SAP siRNA assessed as restoration of TCR-induced NR4A3 upregulation at 10 uM after 4 hrs by RT-PCR analysis. The class given is cell-based.
Details: not given
A digest of the protocol:
as §3
For the compound `Cc1ccc2c(C(=O)CN3CCN(C(=O)c4ccco4)CC3)c(C)[nH]c2c1`, the inhibition entry is “Active”.

A further series deals with Diacylglycerol kinase alpha (Sus scrofa, UniProt P20192). The series is described as follows: Inhibition of pig FLAG3-tagged DGKalpha expressed in African green monkey COS7 cells using 1,2-dioleoyl-sn-glycerol as substrate measured after 30 mins by ADP-Glo luminescence assay.
Chain of Diacylglycerol kinase alpha (Sus scrofa, UniProt P20192) (P20192 whole entry): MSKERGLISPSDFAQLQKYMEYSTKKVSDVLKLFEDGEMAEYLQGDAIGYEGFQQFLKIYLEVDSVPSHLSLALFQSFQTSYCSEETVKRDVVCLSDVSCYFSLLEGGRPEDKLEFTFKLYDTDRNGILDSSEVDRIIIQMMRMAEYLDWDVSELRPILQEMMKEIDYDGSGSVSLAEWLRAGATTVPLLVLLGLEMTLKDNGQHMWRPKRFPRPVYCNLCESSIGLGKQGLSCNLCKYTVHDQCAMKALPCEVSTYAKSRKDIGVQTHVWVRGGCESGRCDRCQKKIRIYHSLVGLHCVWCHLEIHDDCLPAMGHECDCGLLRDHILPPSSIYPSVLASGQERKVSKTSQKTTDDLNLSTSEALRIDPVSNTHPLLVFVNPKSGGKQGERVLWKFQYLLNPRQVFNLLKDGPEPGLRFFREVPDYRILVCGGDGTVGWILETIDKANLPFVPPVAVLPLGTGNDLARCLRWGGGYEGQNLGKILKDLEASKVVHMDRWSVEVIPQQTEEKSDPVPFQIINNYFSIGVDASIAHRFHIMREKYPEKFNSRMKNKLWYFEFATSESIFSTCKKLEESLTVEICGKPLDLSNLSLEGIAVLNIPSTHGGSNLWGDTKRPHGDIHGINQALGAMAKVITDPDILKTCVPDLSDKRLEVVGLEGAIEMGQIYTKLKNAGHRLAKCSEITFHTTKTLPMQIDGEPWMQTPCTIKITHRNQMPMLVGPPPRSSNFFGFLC
Details: not given
Take `O=c1c2ccccc2[nH]c(=S)n1CCN1CCC(=C(c2ccc(F)cc2)c2ccc(F)cc2)CC1` [DIACYLGLYCEROL KINASE INHIBITOR II]: the IC50 was determined as 18 µM.

The next series addresses T2, 5-hydroxytryptamine receptor 2C (Homo sapiens, UniProt P28335).
T2 sequence (P28335 whole entry): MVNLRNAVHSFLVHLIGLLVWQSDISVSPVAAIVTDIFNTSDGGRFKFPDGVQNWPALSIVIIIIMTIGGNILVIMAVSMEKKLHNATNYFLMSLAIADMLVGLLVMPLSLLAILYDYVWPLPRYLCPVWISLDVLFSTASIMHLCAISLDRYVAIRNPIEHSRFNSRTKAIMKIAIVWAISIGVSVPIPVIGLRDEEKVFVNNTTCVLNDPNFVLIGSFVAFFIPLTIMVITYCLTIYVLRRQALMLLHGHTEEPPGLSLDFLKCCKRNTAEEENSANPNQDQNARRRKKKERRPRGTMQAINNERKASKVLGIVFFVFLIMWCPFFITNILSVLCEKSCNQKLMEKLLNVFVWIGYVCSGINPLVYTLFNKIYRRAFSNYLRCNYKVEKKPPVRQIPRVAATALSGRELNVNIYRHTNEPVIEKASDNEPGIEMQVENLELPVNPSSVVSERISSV
The series is described as follows: Binding affinity to 5HT2C receptor (unknown origin).
Details: not given
Regarding `Cc1nc2sccn2c(=O)c1CCN1CCC(=C(c2ccc(F)cc2)c2ccc(F)cc2)CC1` [RITANSERIN], the affinity corresponds to a Ki of 0.00071 µM.

The next series concerns the target T1, Diacylglycerol kinase alpha. The series is described as follows: Inhibition of DGKalpha expressed in 293T cell homogenates at 100 uM using DAG as substrate measured after 5 mins in presence of [gamma-32P]ATP by TLC analysis relative to control.
Details: not given
As to `O=c1c2ccccc2[nH]c(=S)n1CCN1CCC(=C(c2ccc(F)cc2)c2ccc(F)cc2)CC1` [DIACYLGLYCEROL KINASE INHIBITOR II], the inhibition was found to be 81%.
The same measure, in the same setting: under `Cc1ccc2c(C(=O)CN3CCN(C(=O)c4ccco4)CC3)c(C)[nH]c2c1` stands 93%.
